The source made the active and inactive calls. The calls are words filed in the database; no cut-off is given here.
How the values were obtained:
Format in all cases: functional, cell-based
[1] = biological target: T1, Toll-like receptor 9 (Mus musculus) (UniProt Q9EQU3); test: Agonist activity at mouse TLR9 expressed in HEK293 cells assessed as activation of NF-kappaB at 10 ug/mL by SEAP reporter gene assay
T1 sequence (whole entry): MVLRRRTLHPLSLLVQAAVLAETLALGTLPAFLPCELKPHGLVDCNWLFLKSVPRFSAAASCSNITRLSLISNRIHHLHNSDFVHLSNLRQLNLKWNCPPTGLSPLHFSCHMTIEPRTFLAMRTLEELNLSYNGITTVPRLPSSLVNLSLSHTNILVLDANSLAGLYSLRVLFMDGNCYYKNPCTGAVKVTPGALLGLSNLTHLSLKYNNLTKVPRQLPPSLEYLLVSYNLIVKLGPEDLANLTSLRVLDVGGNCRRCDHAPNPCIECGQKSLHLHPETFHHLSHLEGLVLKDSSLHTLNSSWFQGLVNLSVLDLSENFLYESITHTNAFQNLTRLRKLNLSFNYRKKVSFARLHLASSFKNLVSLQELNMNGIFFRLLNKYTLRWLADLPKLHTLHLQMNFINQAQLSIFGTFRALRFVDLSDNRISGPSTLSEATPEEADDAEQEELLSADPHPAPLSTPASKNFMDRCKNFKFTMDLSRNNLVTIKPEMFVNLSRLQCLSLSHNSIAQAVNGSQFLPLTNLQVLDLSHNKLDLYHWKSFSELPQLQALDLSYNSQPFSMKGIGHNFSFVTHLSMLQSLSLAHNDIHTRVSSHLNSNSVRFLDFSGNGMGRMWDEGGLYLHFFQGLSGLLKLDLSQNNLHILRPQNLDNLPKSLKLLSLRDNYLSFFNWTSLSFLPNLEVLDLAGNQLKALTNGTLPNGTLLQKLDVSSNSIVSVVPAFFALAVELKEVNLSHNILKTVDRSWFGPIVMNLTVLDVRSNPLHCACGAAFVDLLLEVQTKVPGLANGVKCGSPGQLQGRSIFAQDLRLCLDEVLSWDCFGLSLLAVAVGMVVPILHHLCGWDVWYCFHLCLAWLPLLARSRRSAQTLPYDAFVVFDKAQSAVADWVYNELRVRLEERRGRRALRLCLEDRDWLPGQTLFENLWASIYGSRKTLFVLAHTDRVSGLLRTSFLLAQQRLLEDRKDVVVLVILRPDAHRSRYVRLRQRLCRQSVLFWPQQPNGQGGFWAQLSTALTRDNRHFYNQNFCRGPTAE
Summary of the method: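 HEK293 cells stably expressing mouse TLR9 were transiently transfected with a SEAP reporter for 6 h. Compounds were added at 10 µg/mL for 18 h. SEAP was read with Quanti-Blue substrate and expressed as fold change in NF-κB activity.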

[2] = biological target: T1, Toll-like receptor 9 (Mus musculus); test: Antagonist activity at mouse TLR9 expressed in HEK293 cells assessed as inhibition of 5'-CTATCTGACGTTCTCTGT-3'-induced NF-kappaB activation by SEAP reporter gene assay
Summary of the method: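 Mouse TLR9-HEK293 cells were transfected with a SEAP reporter for 6 h. They were then stimulated for 18 h with agonist (0.25 or 0.5 µg/mL) plus increasing antagonist concentrations or set agonist:antagonist ratios. Quanti-Blue read-out, reported as % NF-κB activity with agonist alone as 100%.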

[3] = biological target: T1, Toll-like receptor 9 (Mus musculus); test: Agonist activity at TLR9 in mouse J774 cells assessed as of NF-kappaB activation
Summary of the method: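 Murine J774 macrophages grown in DMEM with 10% FBS and plated at 5×10^6 cells/well. Nuclear extracts taken 1 h after agonist addition. NF-κB detected by EMSA on native polyacrylamide gels with autoradiography.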

[4] = biological target: T1, Toll-like receptor 9 (Mus musculus); test: Antagonist activity at TLR9 in mouse J774 cells assessed as inhibition of 5'-TCTGACRTTCT-X-TCTTRCAGTCT-3'-induced NF-kappaB activation pretreated for 1 hr
Summary of the method: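 J774 cells at 5×10^6 cells/well were preincubated with antagonist for 1 h. Agonist was then added: TLR9 agonist 1 µg/mL, an RNA-based TLR7/8 agonist, or LPS 100 ng/mL. Antagonist was used at 5–40 µg/mL or at the indicated agonist ratios. Nuclear extracts were taken 1 h after agonist and analysed by EMSA.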

Activity [1]	Activity [2]	Activity [3]	Activity [4]	SMILES
Active	–	–	–	CO[C@@H]1[C@H](OP(=O)(S)OC[C@H]2O[C@@H](n3ccc(N)nc3=O)C[C@@H]2OP(=O)(S)OC[C@H]2O[C@@H](n3cc(C)c(=O)[nH]c3=O)C[C@@H]2OP(=O)(S)OC[C@H]2O[C@@H](n3ccc(N)nc3=O)C[C@@H]2OP(=O)(S)OC[C@H]2O[C@@H](n3cc(C)c(=O)[nH]c3=O)C[C@@H]2OP(=O)(S)OC[C@H]2O[C@@H](n3cnc4c(=O)[nH]c(N)nc43)C[C@@H]2OP(=O)(S)OC[C@H]2O[C@@H](n3cc(C)c(=O)[nH]c3=O)C[C@@H]2O)[C@@H](COP(=O)(S)O[C@H]2[C@@H](OC)[C@H](n3ccc(=O)[nH]c3=O)O[C@@H]2COP(=O)(S)O[C@H]2C[C@H](n3cnc4c(=O)[nH]c(N)nc43)O[C@@H]2COP(=O)(S)O[C@H]2C[C@H](n3ccc(N)nc3=O)O[C@@H]2COP(=O)(S)O[C@H]2C[C@H](n3cnc4c(N)ncnc43)O[C@@H]2COP(=O)(S)O[C@H]2C[C@H](n3cnc4c(=O)[nH]c(N)nc43)O[C@@H]2COP(=O)(S)O[C@H]2C[C@H](n3cc(C)c(=O)[nH]c3=O)O[C@@H]2COP(=O)(S)O[C@H]2C[C@H](n3ccc(N)nc3=O)O[C@@H]2COP(=O)(S)O[C@H]2C[C@H](n3cc(C)c(=O)[nH]c3=O)O[C@@H]2COP(=O)(S)O[C@H]2C[C@H](n3cnc4c(N)ncnc43)O[C@@H]2COP(=O)(S)O[C@H]2C[C@H](n3cc(C)c(=O)[nH]c3=O)O[C@@H]2COP(=O)(S)O[C@@H]2C[C@@H](n3ccc(N)nc3=O)O[C@H]2CO)O[C@H]1n1ccc(=O)[nH]c1=O (some centres not stated)
Active	inactive	–	–	Cc1cn([C@@H]2O[C@H](COP(=O)(S)O[C@H]3C[C@H](n4ccc(N)nc4=O)O[C@@H]3COP(=O)(S)O[C@H]3C[C@H](n4cc(C)c(=O)[nH]c4=O)O[C@@H]3COP(=O)(S)O[C@H]3C[C@H](n4ccc(N)nc4=O)O[C@@H]3COP(=O)(S)O[C@H]3C[C@H](n4cc(C)c(=O)[nH]c4=O)O[C@@H]3COP(=O)(S)O[C@H]3C[C@H](n4cc(C)c(=O)[nH]c4=O)O[C@@H]3COP(=O)(S)O[C@H]3C[C@H](n4cnc5c(=O)[nH]c(N)nc54)O[C@@H]3COP(=O)(S)O[C@H]3C[C@H](n4ccc(N)nc4=O)O[C@@H]3COP(=O)(S)O[C@H]3C[C@H](n4cnc5c(N)ncnc54)O[C@@H]3COP(=O)(S)O[C@H]3C[C@H](n4cnc5c(=O)[nH]c(N)nc54)O[C@@H]3COP(=O)(S)O[C@H]3C[C@H](n4cc(C)c(=O)[nH]c4=O)O[C@@H]3COP(=O)(S)O[C@H]3C[C@H](n4ccc(N)nc4=O)O[C@@H]3COP(=O)(S)O[C@H]3C[C@H](n4cc(C)c(=O)[nH]c4=O)O[C@@H]3COP(=O)(S)O[C@H]3C[C@H](n4cnc5c(N)ncnc54)O[C@@H]3COP(=O)(S)O[C@H]3C[C@H](n4cc(C)c(=O)[nH]c4=O)O[C@@H]3COP(=O)(S)O[C@@H]3C[C@@H](n4ccc(N)nc4=O)O[C@H]3CO)[C@@H](OP(=O)(S)OC[C@H]3O[C@@H](n4cnc5c(=O)[nH]c(N)nc54)C[C@@H]3OP(=O)(S)OC[C@H]3O[C@@H](n4cc(C)c(=O)[nH]c4=O)C[C@@H]3O)[C@H]2O)c(=O)[nH]c1=O (some centres not stated)
Active	–	–	–	Cc1cn([C@H]2C[C@H](OP(=O)(S)OC[C@H]3O[C@@H](n4ccc(N)nc4=O)C[C@@H]3OP(=O)(S)OC[C@H]3O[C@@H](n4cc(C)c(=O)[nH]c4=O)C[C@@H]3OP(=O)(S)OC[C@H]3O[C@@H](n4cnc5c(=O)[nH]c(N)nc54)C[C@@H]3OP(=O)(S)OC[C@H]3O[C@@H](n4cc(C)c(=O)[nH]c4=O)C[C@@H]3O)[C@@H](COP(=O)(S)O[C@H]3C[C@H](n4ccc(N)nc4=O)O[C@@H]3COP(=O)(S)O[C@H]3C[C@H](n4cc(C)c(=O)[nH]c4=O)O[C@@H]3COP(=O)(S)O[C@H]3C[C@H](n4cc(C)c(=O)[nH]c4=O)O[C@@H]3COP(=O)(S)O[C@H]3C[C@H](n4cnc5c(=O)[nH]c(N)nc54)O[C@@H]3COP(=O)(S)O[C@H]3C[C@H](n4ccc(N)nc4=O)O[C@@H]3COP(=O)(S)O[C@H]3C[C@H](n4cc(C)c(=O)[nH]c4=O)O[C@@H]3COP(=O)(S)O[C@H]3C[C@H](n4cnc5c(=O)[nH]c(N)nc54)O[C@@H]3COP(=O)(S)O[C@H]3C[C@H](n4cc(C)c(=O)[nH]c4=O)O[C@@H]3COP(=O)(S)O[C@H]3C[C@H](n4ccc(N)nc4=O)O[C@@H]3COP(=O)(S)O[C@H]3C[C@H](n4cc(C)c(=O)[nH]c4=O)O[C@@H]3COP(=O)(S)O[C@H]3C[C@H](n4cnc5c(N)ncnc54)O[C@@H]3COP(=O)(S)O[C@H]3C[C@H](n4cc(C)c(=O)[nH]c4=O)O[C@@H]3COP(=O)(S)O[C@@H]3C[C@@H](n4ccc(N)nc4=O)O[C@H]3CO)O2)c(=O)[nH]c1=O (some centres not stated)
inactive	–	inactive	inactive	CO[C@@H]1[C@H](OP(=O)(S)OC[C@H]2O[C@@H](n3ccc(N)nc3=O)C[C@@H]2OP(=O)(S)OC[C@H]2O[C@@H](n3ccc(N)nc3=O)C[C@@H]2OP(=O)(S)OC[C@H]2O[C@@H](n3cc(C)c(=O)[nH]c3=O)C[C@@H]2OP(=O)(S)OC[C@H]2O[C@@H](n3cc(C)c(=O)[nH]c3=O)C[C@@H]2OP(=O)(S)OC[C@H]2O[C@@H](n3ccc(N)nc3=O)C[C@@H]2OP(=O)(S)OC[C@H]2O[C@@H](n3cc(C)c(=O)[nH]c3=O)C[C@@H]2OP(=O)(S)OC[C@H]2O[C@@H](n3ccc(N)nc3=O)C[C@@H]2OP(=O)(S)OC[C@H]2O[C@@H](n3cc(C)c(=O)[nH]c3=O)C[C@@H]2OP(=O)(S)OC[C@H]2O[C@@H](n3cnc4c(=O)[nH]c(N)nc43)C[C@@H]2OP(=O)(S)OC[C@H]2O[C@@H](n3cc(C)c(=O)[nH]c3=O)C[C@@H]2O)[C@@H](COP(=O)(S)O[C@H]2[C@@H](OC)[C@H](n3cnc4c(=O)[nH]c(N)nc43)O[C@@H]2COP(=O)(S)O[C@H]2C[C@H](n3cc(C)c(=O)[nH]c3=O)O[C@@H]2COP(=O)(S)O[C@H]2C[C@H](n3ccc(N)nc3=O)O[C@@H]2COP(=O)(S)O[C@H]2C[C@H](n3cc(C)c(=O)[nH]c3=O)O[C@@H]2COP(=O)(S)O[C@H]2C[C@H](n3cnc4c(N)ncnc43)O[C@@H]2COP(=O)(S)O[C@H]2C[C@H](n3cc(C)c(=O)[nH]c3=O)O[C@@H]2COP(=O)(S)O[C@@H]2C[C@@H](n3ccc(N)nc3=O)O[C@H]2CO)O[C@H]1n1cnc2c(N)ncnc21 (some centres not stated)
